Lipid droplet: inhibitors of hepatocyte lipid droplet formation, primary screen, imaging, high-throughput imaging, BODIPY stain | AML12 mouse hepatocytes, oleate lipid droplets | inhibition, % at 6.5 µM | 240,000 compounds, 0.4% hits | AID 1656, 2009;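 active = lipid droplet intensity inhibited by at least 50%, with more than 500 cells counted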
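Assay system: AML12 hepatocytes (mouse) / Also added: 100 µM oleic acid challenge / Times: overnight treatment with compound plus oleate / Detection: high-content imaging of BODIPY-stained droplets and DAPI nuclei / Evaluation: % inhibition of lipid droplet signal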
m5-HT2A agonist: mouse Htr2a agonists via beta-arrestin recruitment, primary screen, cell-based, luminescence. 5-hydroxytryptamine receptor 2A (Mus musculus), P35363. CHO-K1 mHTR2A beta-arrestin complementation; percent of 30 µM serotonin response. activation, % at 7.6 µM. 360,000 compounds, 0.66% hits;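 active = activation above a run cutoff, the mean activation of all tested compounds plus 3 SD, cut at about 14% in these data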
Target sequence (P35363 whole entry, looked up): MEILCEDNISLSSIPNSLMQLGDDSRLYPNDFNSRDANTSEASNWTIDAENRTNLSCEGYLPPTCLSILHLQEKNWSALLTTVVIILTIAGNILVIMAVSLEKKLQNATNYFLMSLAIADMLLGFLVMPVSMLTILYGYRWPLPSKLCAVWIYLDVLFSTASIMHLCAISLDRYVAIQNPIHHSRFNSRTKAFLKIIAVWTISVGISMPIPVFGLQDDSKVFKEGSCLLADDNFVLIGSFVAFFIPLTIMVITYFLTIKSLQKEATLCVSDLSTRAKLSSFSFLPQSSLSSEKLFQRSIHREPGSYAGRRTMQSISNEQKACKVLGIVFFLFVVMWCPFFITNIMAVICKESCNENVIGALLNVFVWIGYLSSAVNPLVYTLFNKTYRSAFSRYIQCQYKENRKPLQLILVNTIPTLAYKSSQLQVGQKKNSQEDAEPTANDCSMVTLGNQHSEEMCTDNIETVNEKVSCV
MC4R ag barr: MC4R agonists recruiting beta-arrestin, primary screen, cell-based, luminescence, agonist arm of biased-ligand search; U2OS MC4R beta-arrestin complementation; percent of melanotan II response, DMSO zero; Melanocortin receptor 4 (Homo sapiens), P32245; 360,000 compounds, 0.98% hits; activation, % at 8.9 µM; AID 540308, 2011;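 active = activation above a per-plate cutoff, the mean activation of sample wells on that plate plus 3 SD, cut at about 8% in these data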
PREPL inh: PREPL enzyme inhibitors, primary screen, biochemical, fluorescence polarization. Prolyl endopeptidase-like (Homo sapiens), Q4J6C6. recombinant PREPL, fluorescence polarization activity-based probe. inhibition, % at 5.96 µM. 320,000 compounds, 0.68% hits. AID 2751, 2010; in the data active = inhibition above about 43%
NTR1 agonist: agonists of human NTR1, primary screen, imaging, U2OS cells, beta-arrestin-GFP, high content; 330,000 compounds, 0.17% hits; AID 493036, 2011; activation, % at 20 µM; Neurotensin receptor type 1 (Homo sapiens), P30989; NTR1-U2OS beta-arrestin-GFP spot imaging, agonist mode;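 active = activation at or above 40% of the spot to cytoplasm intensity ratio, with at least 20 cells analyzed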
MC4R antag cAMP: MC4R antagonists of cAMP signaling, primary screen, cell-based, TR-FRET, antagonist arm of biased-ligand search | MC4R-expressing cells, MTII-stimulated cAMP, LANCE TR-FRET | AID 540295, 2011 | inhibition, % at 6.5 µM | 360,000 compounds, 0.48% hits;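 active = inhibition above its plate's cutoff, the mean of tested wells on that plate plus 3 SD, cut at about 29% in these data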
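Assay system: U2OS-MC4R stable cell line; Also added: Melanotan II; Technique: Eu-cAMP/anti-cAMP TR-FRET, emission 671 nm; Times: 30-min compound, 1-h challenge, 1-h detection, room temperature.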
MC4R barr ag: MC4R beta-arrestin agonists, retest, confirmation, cell-based, luminescence, U2OS. shares compounds with MC4R ag barr. U2OS MC4R beta-arrestin recruitment; scaled DMSO 0%, Melanotan II 100%. activation, % at 8.9 µM. 2,400 compounds, 31% hits. AID 602192, 2012;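 active = mean activation across replicates above the hit cutoff set in the earlier primary screen, cut at about 8% in these data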
MOR DOR agonist: agonists of MOR-DOR heterodimerization, counter-screen for MC4R biased agonist project, cell-based, luminescence. shares compounds with MC4R ag barr. AID 602194, 2012. activation, % at 9.2 µM. 2,400 compounds, 5.8% hits. U2OS PathHunter beta-arrestin, beta-gal luminescence; percent of deltorphin B response, DMSO zero;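 active = mean activation across replicates exceeds the hit threshold derived in the earlier primary screen, cut at about 18% in these data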
MOR ag counter: OPRM1 agonists via beta-arrestin recruitment, confirmation, counter-screen for mouse HTR2A agonist project, cell-based, luminescence, single concentration; shares compounds with m5-HT2A agonist; U2OS OPRM1 beta-arrestin PathHunter; DMSO 0%, DAMGO 9.3 µM 100%; activation, % at 9.3 µM; 2,300 compounds, 5.3% hits; AID 624380, 2012;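 active = mean activation above the mean of DMSO-only wells plus 3 SD, cut at about 0.5% in these data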
HTR2A ag conf: mouse HTR2A agonists, beta-arrestin recruitment, confirmation, cell-based, luminescence, CHO-K1 PathHunter, triplicate; activation, % at 7.6 µM; shares compounds with m5-HT2A agonist; DMSO 0%, 30 µM serotonin 100%; 2,300 compounds, 19% hits;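 active = mean activation across triplicates above the hit threshold derived in the original primary screen, cut at about 15% in these data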
A number is an active result. This is a sample that favours compounds with a hit; in the whole collection about 2.7% have one here.

How did CCCN(CCC)CCNC(=O)c1cc2c(-c3ccc(Cl)cc3)nn(C)c2s1 do in these assays?
Lipid droplet: inactive; m5-HT2A agonist: 30; MC4R ag barr: 11; PREPL inh: inactive; NTR1 agonist: inactive; MC4R antag cAMP: inactive; MC4R barr ag: 9.0; MOR DOR agonist: inactive; MOR ag counter: inactive; HTR2A ag conf: 51

How did Cc1cc(F)ccc1S(=O)(=O)Nc1ccccc1C(=O)N1CCCC1 do in these assays?
m5-HT2A agonist: inactive; MC4R ag barr: inactive; PREPL inh: inactive; NTR1 agonist: inactive; MC4R antag cAMP: inactive

What do the screens show for `Cc1cc(SCC(=O)Nc2ccc3[nH]c(=O)[nH]c3c2)nc2ccccc12`?
m5-HT2A agonist: inactive; MC4R ag barr: inactive; PREPL inh: inactive; NTR1 agonist: inactive; MC4R antag cAMP: inactive

What do the screens show for `CC(=O)OCC(=O)Nc1ccc(Cl)cc1Cl`?
m5-HT2A agonist: inactive; MC4R ag barr: inactive; PREPL inh: inactive; NTR1 agonist: inactive; MC4R antag cAMP: inactive

How did Cc1ccc(SCCC(=O)NC2CC2)cc1 do in these assays?
Lipid droplet: inactive; m5-HT2A agonist: inactive; MC4R ag barr: inactive; PREPL inh: inactive; NTR1 agonist: inactive; MC4R antag cAMP: inactive

Results for O=C(CNC(=S)NC(=O)c1ccccc1Br)c1ccccc1 ?
Lipid droplet: inactive; m5-HT2A agonist: inactive; MC4R ag barr: 20.8; PREPL inh: inactive; NTR1 agonist: inactive; MC4R antag cAMP: inactive; MC4R barr ag: inactive; MOR DOR agonist: inactive

Results for NC(Cc1ccc(Cl)cc1)c1csc(NC(=O)NCCc2ccccc2)n1 (stereo unspecified) ?
m5-HT2A agonist: inactive; MC4R ag barr: 13.4; MC4R antag cAMP: inactive; MC4R barr ag: 26.8; MOR DOR agonist: 21.1

Results for CCn1c(SCC(=O)Nc2ccc(Cl)cc2)nc2nc3c(cc2c1=O)CCCC3 ?
Lipid droplet: inactive; m5-HT2A agonist: inactive; MC4R ag barr: inactive; PREPL inh: inactive; NTR1 agonist: inactive; MC4R antag cAMP: inactive

Results for C=CCC[C@H](Cc1ccc(F)cc1)C(=O)OC[C@H](Cc1c[nH]c2ccccc12)NC(=O)[C@@H](CC=C)CC(=O)N[C@@H](CO)Cc1ccccc1 ?
m5-HT2A agonist: inactive; MC4R ag barr: 24.4; PREPL inh: inactive; NTR1 agonist: inactive; MC4R antag cAMP: inactive; MC4R barr ag: 14.8; MOR DOR agonist: inactive

Results for O=C(Nc1ccc2c(c1)OCO2)c1nn(-c2ccccc2)c(=O)c2ccccc12 ?
Lipid droplet: inactive; m5-HT2A agonist: inactive; MC4R ag barr: 10.7; PREPL inh: inactive; NTR1 agonist: inactive; MC4R antag cAMP: inactive; MC4R barr ag: inactive; MOR DOR agonist: inactive

How did O=C(Nc1ccc2c(c1)OCCO2)N1CCN(Cc2ccccc2)CC1 do in these assays?
m5-HT2A agonist: inactive; MC4R ag barr: inactive; PREPL inh: inactive; NTR1 agonist: inactive; MC4R antag cAMP: inactive

How did CCN(CC(=O)NC1CCS(=O)(=O)C1)S(=O)(=O)c1cc(C)ccc1C (stereo unspecified) do in these assays?
m5-HT2A agonist: inactive; MC4R ag barr: inactive; PREPL inh: inactive; NTR1 agonist: inactive; MC4R antag cAMP: inactive

How did CC(=O)Nc1cccc(-c2cc(NC(C)=O)c3ncc(-c4ccc(F)cc4)n3c2)c1 do in these assays?
m5-HT2A agonist: inactive; MC4R ag barr: 17.3; MC4R antag cAMP: inactive; MC4R barr ag: 10.5; MOR DOR agonist: inactive

What do the screens show for `C=CCN1C(=O)C(Cc2ccc(OC)cc2)S/C1=N\N=C\c1cccs1` (stereo unspecified)?
Lipid droplet: inactive; m5-HT2A agonist: inactive; MC4R ag barr: 9.9; PREPL inh: inactive; NTR1 agonist: inactive; MC4R antag cAMP: inactive; MC4R barr ag: 9.7; MOR DOR agonist: inactive

Results for Cc1ccc(-c2cc(-c3cccc(F)c3)n[nH]2)c(O)c1 ?
Lipid droplet: inactive; m5-HT2A agonist: inactive; MC4R ag barr: inactive; PREPL inh: inactive; NTR1 agonist: inactive; MC4R antag cAMP: inactive

Results for CNC(=S)N1N=C(c2ccc(Br)cc2)CC1c1ccc(Br)cc1 (stereo unspecified) ?
Lipid droplet: inactive; m5-HT2A agonist: inactive; MC4R ag barr: inactive; PREPL inh: inactive; NTR1 agonist: inactive; MC4R antag cAMP: inactive

How did O=C(Nc1ccc(C(O)(C(F)(F)F)C(F)(F)F)cc1)c1ccc(Cl)c([N+](=O)[O-])c1 do in these assays?
Lipid droplet: inactive; m5-HT2A agonist: inactive; MC4R ag barr: 14; PREPL inh: inactive; NTR1 agonist: inactive; MC4R antag cAMP: inactive; MC4R barr ag: 15; MOR DOR agonist: inactive

Results for CC1CCN(S(=O)(=O)c2ccc(C(=O)OCc3ccc4c(c3)OCO4)cc2)CC1 ?
Lipid droplet: inactive; m5-HT2A agonist: inactive; MC4R ag barr: 12; PREPL inh: inactive; NTR1 agonist: inactive; MC4R antag cAMP: inactive; MC4R barr ag: inactive; MOR DOR agonist: inactive

Results for O=C(CCN1CCN(S(=O)(=O)c2cccc([N+](=O)[O-])c2)CC1)Nc1ccccc1F ?
Lipid droplet: inactive; m5-HT2A agonist: inactive; MC4R ag barr: inactive; PREPL inh: inactive; NTR1 agonist: inactive; MC4R antag cAMP: inactive

Results for COc1ccc2nc(NC(=O)c3ccc(-n4nc(C)cc4C)cc3)sc2c1 ?
m5-HT2A agonist: inactive; MC4R ag barr: 20; PREPL inh: inactive; NTR1 agonist: inactive; MC4R antag cAMP: inactive; MC4R barr ag: inactive; MOR DOR agonist: inactive

From PubChem BioAssay
